From ChEMBL document CHEMBL1275480, “Role of global regulators and nucleotide metabolism in antibiotic tolerance in Escherichia coli” (2008)

Experiments:
Escherichia coli [1] = test: Antimicrobial activity against dnaJ deficient Escherichia coli K-12 BW-25113 assessed as decrease in persistence at 10 ug/ml after 3 hrs by time kill analysis; assay type: functional, K-12 BW25113
Procedure, shortened: (§1)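 Keio single-gene deletion strains of E. coli K-12 BW25113 and the parent strain. Cultures: 1 ml LB overnight at 37°C with aeration, then diluted 1:100 into MOPS minimal medium (0.1% succinate, 0.05% Casamino Acids) and grown 5 h to exponential phase (~2 × 10^8 CFU/ml). Challenged 3 h with ciprofloxacin 1 μg/ml, streptomycin 10 μg/ml or ampicillin 100 μg/ml. Samples taken before and after, diluted, spot-plated on LB agar for CFU. Triplicate, standard deviations.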

Escherichia coli [2] = test: Antimicrobial activity against yigB deficient Escherichia coli K-12 BW-25113 assessed as decrease in persistence at 10 ug/ml after 3 hrs by time kill analysis relative to wild type; assay type: functional, K-12 BW25113; procedure, shortened: as §1
Escherichia coli [3] = test: Antimicrobial activity against ygfA deficient Escherichia coli K-12 BW-25113 assessed as decrease in persistence at 10 ug/ml after 3 hrs by time kill analysis relative to wild type; assay type: functional, K-12 BW25113; procedure, shortened: as §1
Escherichia coli [4] = test: Antimicrobial activity against dksA deficient Escherichia coli K-12 BW-25113 assessed as decrease in persistence at 10 ug/ml after 3 hrs by time kill analysis relative to wild type; assay type: functional, K-12 BW25113; procedure, shortened: as §1
Escherichia coli [5] = test: Antimicrobial activity against dnaK deficient Escherichia coli K-12 BW-25113 assessed as decrease in persistence at 10 ug/ml after 3 hrs by time kill analysis; assay type: functional, K-12 BW25113; procedure, shortened: as §1
Escherichia coli [6] = test: Antimicrobial activity against ygfA deficient Escherichia coli K-12 BW-25113 assessed as decrease in persistence at 100 ug/ml after 3 hrs by time kill analysis; assay type: functional, K-12 BW25113; procedure, shortened: as §1
Escherichia coli [7] = test: Antimicrobial activity against dnaK deficient Escherichia coli K-12 BW-25113 assessed as decrease in persistence at 100 ug/ml after 3 hrs by time kill analysis; assay type: functional, K-12 BW25113; procedure, shortened: as §1
Escherichia coli [8] = test: Antimicrobial activity against dksA deficient Escherichia coli K-12 BW-25113 assessed as decrease in persistence at 100 ug/ml after 3 hrs by time kill analysis; assay type: functional, K-12 BW25113; procedure, shortened: as §1
Escherichia coli [9] = test: Antimicrobial activity against dnaJ deficient Escherichia coli K-12 BW-25113 assessed as decrease in persistence at 100 ug/ml after 3 hrs by time kill analysis; assay type: functional, K-12 BW25113; procedure, shortened: as §1
Escherichia coli [10] = test: Antimicrobial activity against surA deficient Escherichia coli K-12 BW-25113 assessed as survival rate at 10 ug/ml after 6 hrs by time kill analysis
Escherichia coli [11] = test: Antimicrobial activity against apaH deficient Escherichia coli K-12 BW-25113 assessed as survival rate at 10 ug/ml after 6 hrs by time kill analysis
Escherichia coli [12] = test: Antimicrobial activity against Escherichia coli K-12 BW-25113 assessed as survival rate at 10 ug/ml after 6 hrs by time kill analysis

CN[C@@H]1[C@H](O[C@H]2[C@H](O[C@H]3[C@H](O)[C@@H](O)[C@H](N=C(N)N)[C@@H](O)[C@@H]3N=C(N)N)O[C@@H](C)[C@]2(O)C=O)O[C@@H](CO)[C@H](O)[C@H]1O [STREPTOMYCIN]
fold change (FC) (Escherichia coli [1]): 87
fold change (FC) (Escherichia coli [2]): 10
fold change (FC) (Escherichia coli [3]): 3
fold change (FC) (Escherichia coli [4]): 6
fold change (FC) (Escherichia coli [5]): 66

CC1(C)S[C@@H]2[C@H](NC(=O)[C@H](N)c3ccccc3)C(=O)N2[C@H]1C(=O)O [AMPICILLIN]
fold change (FC) (Escherichia coli [6]): 82
fold change (FC) (Escherichia coli [7]): 13
fold change (FC) (Escherichia coli [8]): 40
fold change (FC) (Escherichia coli [9]): 46

CC1COc2c(N3CCN(C)CC3)c(F)cc3c(=O)c(C(=O)O)cn1c23 (configuration not stated) [OFLOXACIN]
Activity (Escherichia coli [10]): 3.3%
Activity (Escherichia coli [11]): 1.7%
Activity (Escherichia coli [12]): 1.3%
